Reference: ChEMBL document CHEMBL3045003, “Divalent and oxabridged neonicotinoids constructed by dialdehydes and nitromethylene analogues of imidacloprid: design, synthesis, crystal structure, and insecticidal activities” (2010)

Assays:
Format in all cases: functional
[1] = system: Mythimna separata; assay: Insecticidal activity against second instar larval stage of Mythimna separata (Oriental armyworm) in compound pretreated corn leaves assessed as mortality at 500 mg/l at 25 +/-1 degC after 48 hr
[2] = system: Mythimna separata; assay: Insecticidal activity against second instar larval stage of Mythimna separata (Oriental armyworm) in compound pretreated corn leaves assessed as mortality at 25 +/-1degC after 48 hr
[3] = system: Aphis craccivora; assay: Insecticidal activity against apterous adult stage of Aphis craccivora (cowpea aphid) in horsebean leaves assessed as mortality at 500 mg/l at 25 +/-1 degC treated for 5 secs measured after 24 hr by leaf-dip method
Method in brief: (§1)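 Leaf-dip assay: horsebean leaves carrying 40-60 apterous adults were dipped in diluted compound, excess liquid was blotted off with filter paper, and they were held at 25 ± 1 °C, 50% RH. Controls were water containing Triton X-100. Mortality was scored 24 h after treatment, with three repetitions per treatment. Data were adjusted and subjected to probit analysis.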

[4] = system: Aphis craccivora; assay: Insecticidal activity against apterous adult stage of Aphis craccivora (cowpea aphid) in horsebean leaves assessed as mortality at 25 +/-1 degC treated for 5 secs measured after 24 hr by leaf-dip method; method in brief: as §1
[5] = system: Nilaparvata lugens; assay: (§2) Insecticidal activity against macropterous adult stage of imidaclopride-resistant Nilaparvata lugens (brown planthopper) assessed as concentration required to induce mortality per pest at 25 +/-1 degC applied topically to the prothorax notum of insect prior to rearing on rice seedlings measured after 48 hr by microtopical application technique
Method in brief: (§3)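 Microtopical application on unmated macropterous adult females aged 2-3 days. Compounds were serially diluted in acetone, and a 0.08 μL droplet was applied to the prothorax notum under CO2 anesthesia. About 30 insects were used per concentration, with three repeats; controls received acetone. Insects were then reared on soilless seedlings at 25 ± 1 °C, 16/8 h light/dark. LC50 (ng/pest) was obtained from probit regression lines.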

[6] = system: Nilaparvata lugens; assay: as §2, with “imidaclopride-sensitive” for “imidaclopride-resistant”; method in brief: as §3
[7] = system: Nilaparvata lugens; assay: Toxicity ratio of imidacloprid LC50 to compound LC50 for macropterous adult stage of imidaclopride-sensitive Nilaparvata lugens (brown planthopper) after 48 hr by microtopical application technique
Method in brief: (§4)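 Toxic ratio is imidacloprid's baseline-toxicity LC50 divided by the compound's LC50. LC50 values come from topical application of acetone solutions (0.08 μL droplet, prothorax notum, CO2 anesthesia) to unmated macropterous females aged 2-3 days, about 30 per concentration, three repeats. Insects were reared on seedlings at 25 ± 1 °C, and values were derived by probit analysis.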

[8] = system: Nilaparvata lugens; assay: Toxicity ratio of imidacloprid LC50 to compound LC50 for macropterous adult stage of imidaclopride-resistant Nilaparvata lugens (brown planthopper) after 48 hr by microtopical application technique; method in brief: as §4

Which results are given for `O=[N+]([O-])/C(=C/C/C=C(\C1=NCCN1Cc1ccc(Cl)nc1)[N+](=O)[O-])C1=NCCN1Cc1ccc(Cl)nc1`?
mortality at 500 µg/mL [1]: 100%; LC50 [2]: 28 µM; mortality at 500 µg/mL [3]: 100%; LC50 [4]: 9.51 µM

For `O=[N+]([O-])C1=C2N(Cc3ccccc3)CCN2[C@@H]2CC[C@H]1O2`, which mortality at 500 µg/mL [1] is on record?
The mortality at 500 µg/mL was 0%.

What about the mortality at 500 µg/mL [3] of the same compound?
Its mortality at 500 µg/mL is 13.6%.

For `O=[N+]([O-])/C(=C1/NCCN1Cc1ccc(Cl)nc1)C(O)/C=C(\C1=NCCN1Cc1ccc(Cl)nc1)[N+](=O)[O-]` (configuration not stated), which mortality at 500 µg/mL [1] is on record?
Its mortality at 500 µg/mL is 100%.

And the LC50 [2]?
The LC50 was 195 µM.

And the mortality at 500 µg/mL [3]?
Its mortality at 500 µg/mL is 78.1%.

Which results are given for `COC(/C=C(\C1=NCCN1Cc1ccc(Cl)nc1)[N+](=O)[O-])/C(=C1\NCCN1Cc1ccc(Cl)nc1)[N+](=O)[O-]` (configuration not stated)?
mortality at 500 µg/mL [1]: 100%; mortality at 500 µg/mL [3]: 97.7%

For `O=[N+]([O-])C1=C2N(Cc3ccc(Cl)cc3)CCN2[C@@H]2CC[C@H]1O2`, which mortality at 500 µg/mL [1] is on record?
Its mortality at 500 µg/mL is 0%.

And the mortality at 500 µg/mL [3]?
Its mortality at 500 µg/mL is 95.7%.

What does the source list for `O=[N+]([O-])C1=C2N(Cc3ccc(Cl)nc3)CCN2[C@@H]2CC[C@H]1O2`?
mortality at 500 µg/mL [1]: 100%; LC50 [5]: 0.4925 ng; LC50 [2]: 38.7 µM; mortality at 500 µg/mL [3]: 100%; LC50 [6]: 0.0742 ng; LC50 [4]: 4.71 µM; RatioLC50 [7]: 1.77; RatioLC50 [8]: 40.4

Which results are given for `O=[N+]([O-])C1=C2N(Cc3cnc(Cl)s3)CCN2[C@@H]2CC[C@H]1O2`?
mortality at 500 µg/mL [1]: 100%; LC50 [2]: 49.6 µM; mortality at 500 µg/mL [3]: 100%; LC50 [4]: 8.83 µM

Which results are given for `O=[N+]([O-])/C=C1/NCCN1Cc1ccc(Cl)nc1`?
mortality at 500 µg/mL [1]: 100%; LC50 [2]: 70.9 µM; mortality at 500 µg/mL [3]: 100%; LC50 [4]: 5.12 µM

How did the mortality at 500 µg/mL [1] turn out when `O=[N+]([O-])/N=C1\NCCN1Cc1ccc(Cl)nc1` [IMIDACLOPRID] was run?
Its mortality at 500 µg/mL is 100%.

What about the LC50 [5] of the same compound?
The LC50 was 22.1614 ng.

What about the LC50 [2] of the same compound?
Its LC50 is 125 µM.

What about the mortality at 500 µg/mL [3] of the same compound?
The mortality at 500 µg/mL was 100%.

What about the LC50 [6] of the same compound?
Its LC50 is 0.1316 ng.

And the LC50 [4]?
Its LC50 is 35 µM.

What about the RatioLC50 [7] of the same compound?
The RatioLC50 was 1.

What about the RatioLC50 [8] of the same compound?
Its RatioLC50 is 1.
